# Results published in ChEMBL document CHEMBL4689842, “EUbOPEN Chemogenomics Library wave 1” (2021).
# Test system: U2OS
# Experiment: Multiplex assay against U2OS
# Format: toxicity, cell-based
# Conditions: human
# Summary of the method: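 Live cells carried four stains from seeding: Hoechst33342, BioTracker Green Microtubule Cytoskeleton Dye, MitoTracker Red and Annexin V Alexa Fluor 680. They were imaged on a CQ1 microscope at 37°C and 5% CO2 after compound addition. Using CellPathfinder machine-learning gating, cells were split into Hoechst high-intensity objects or normal cells, normal cells into healthy, pyknosed or fragmented nuclei, and pyknosed cells into mitotic or apoptotic; tubulin, mitochondrial-mass and membrane-permeability phenotypes are per cents of healthy-nucleus cells.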
# [1] = 12 h, 1 µM, compound concentration 1 uM, replicate 1
# [2] = 12 h, 1 µM, compound concentration 1 uM, replicate 2
# [3] = 12 h, 10 µM, compound concentration 10 uM, replicate 1
# [4] = 12 h, 10 µM, compound concentration 10 uM, replicate 2
# [5] = 24 h, 1 µM, compound concentration 1 uM, replicate 1
# [6] = 24 h, 1 µM, compound concentration 1 uM, replicate 2
# [7] = 24 h, 10 µM, compound concentration 10 uM, replicate 1
# [8] = 24 h, 10 µM, compound concentration 10 uM, replicate 2
# [9] = 48 h, 1 µM, compound concentration 1 uM, replicate 1
# [10] = 48 h, 1 µM, compound concentration 1 uM, replicate 2
# [11] = 48 h, 10 µM, compound concentration 10 uM, replicate 1
# [12] = 48 h, 10 µM, compound concentration 10 uM, replicate 2
compound,measurement,setting,value
Cc1nc(-c2ccc(-c3ccc(C(=O)N4CCc5cc6c(cc54)C4(CCN(C)CC4)CO6)cc3)c(C)c2)no1 [SB-224289],Population Apoptotic (%),[1],50%
same,Population Fragmented Nuclei (%),[1],11%
same,Population Healthy Nuclei (%),[1],74%
same,Population Hoechst High Intensity Objects (%),[1],8%
same,Population Membrane Permeable-Phenotype (%),[1],6%
same,Population Mitochondria Different-Phenotype (%),[1],43%
same,Population Mitotic Cells (%),[1],50%
same,Population Normal (%),[1],91%
same,Population Pyknosed Nuclei (%),[1],13%
same,Population Tubulin-Different-Phenotype (%),[1],46%
same,Total Cell Count,[1],130
same,Population Apoptotic (%),[2],28%
same,Population Fragmented Nuclei (%),[2],4%
same,Population Healthy Nuclei (%),[2],81%
same,Population Hoechst High Intensity Objects (%),[2],12%
same,Population Membrane Permeable-Phenotype (%),[2],10%
same,Population Mitochondria Different-Phenotype (%),[2],42%
same,Population Mitotic Cells (%),[2],71%
same,Population Normal (%),[2],87%
same,Population Pyknosed Nuclei (%),[2],14%
same,Population Tubulin-Different-Phenotype (%),[2],37%
same,Total Cell Count,[2],65
same,Population Apoptotic (%),[3],62%
same,Population Fragmented Nuclei (%),[3],19%
same,Population Healthy Nuclei (%),[3],61%
same,Population Hoechst High Intensity Objects (%),[3],7%
same,Population Membrane Permeable-Phenotype (%),[3],45%
same,Population Mitochondria Different-Phenotype (%),[3],98%
same,Population Mitotic Cells (%),[3],37%
same,Population Normal (%),[3],92%
same,Population Pyknosed Nuclei (%),[3],19%
same,Population Tubulin-Different-Phenotype (%),[3],98%
same,Total Cell Count,[3],147
same,Population Apoptotic (%),[4],63%
same,Population Fragmented Nuclei (%),[4],7%
same,Population Healthy Nuclei (%),[4],77%
same,Population Hoechst High Intensity Objects (%),[4],11%
same,Population Membrane Permeable-Phenotype (%),[4],54%
same,Population Mitochondria Different-Phenotype (%),[4],100%
same,Population Mitotic Cells (%),[4],36%
same,Population Normal (%),[4],88%
same,Population Pyknosed Nuclei (%),[4],15%
same,Population Tubulin-Different-Phenotype (%),[4],100%
same,Total Cell Count,[4],56
same,Population Apoptotic (%),[5],53%
same,Population Healthy Nuclei (%),[5],75%
same,Population Hoechst High Intensity Objects (%),[5],6%
same,Population Membrane Permeable-Phenotype (%),[5],4%
same,Population Mitochondria Different-Phenotype (%),[5],40%
same,Population Mitotic Cells (%),[5],46%
same,Population Normal (%),[5],93%
same,Population Pyknosed Nuclei (%),[5],9%
same,Population Tubulin-Different-Phenotype (%),[5],25%
same,Total Cell Count,[5],152
same,Population Apoptotic (%),[6],0%
same,Population Fragmented Nuclei (%),[6],15%
same,Population Healthy Nuclei (%),[6],77%
same,Population Hoechst High Intensity Objects (%),[6],9%
same,Population Membrane Permeable-Phenotype (%),[6],6%
same,Population Mitochondria Different-Phenotype (%),[6],38%
same,Population Mitotic Cells (%),[6],100%
same,Population Normal (%),[6],90%
same,Population Pyknosed Nuclei (%),[6],7%
same,Population Tubulin-Different-Phenotype (%),[6],22%
same,Total Cell Count,[6],73
same,Population Apoptotic (%),[7],75%
same,Population Fragmented Nuclei (%),[7],24%
same,Population Healthy Nuclei (%),[7],51%
same,Population Hoechst High Intensity Objects (%),[7],9%
same,Population Membrane Permeable-Phenotype (%),[7],84%
same,Population Mitochondria Different-Phenotype (%),[7],98%
same,Population Mitotic Cells (%),[7],25%
same,Population Normal (%),[7],90%
same,Population Pyknosed Nuclei (%),[7],23%
same,Population Tubulin-Different-Phenotype (%),[7],98%
same,Total Cell Count,[7],171
same,Population Apoptotic (%),[8],76%
same,Population Fragmented Nuclei (%),[8],16%
same,Population Healthy Nuclei (%),[8],56%
same,Population Hoechst High Intensity Objects (%),[8],11%
same,Population Membrane Permeable-Phenotype (%),[8],86%
same,Population Mitochondria Different-Phenotype (%),[8],100%
same,Population Mitotic Cells (%),[8],23%
same,Population Normal (%),[8],88%
same,Population Pyknosed Nuclei (%),[8],26%
same,Population Tubulin-Different-Phenotype (%),[8],100%
same,Total Cell Count,[8],63
same,Population Apoptotic (%),[9],54%
same,Population Fragmented Nuclei (%),[9],12%
same,Population Healthy Nuclei (%),[9],77%
same,Population Hoechst High Intensity Objects (%),[9],6%
same,Population Membrane Permeable-Phenotype (%),[9],3%
same,Population Mitochondria Different-Phenotype (%),[9],15%
same,Population Mitotic Cells (%),[9],45%
same,Population Normal (%),[9],93%
same,Population Tubulin-Different-Phenotype (%),[9],15%
same,Total Cell Count,[9],156
same,Population Apoptotic (%),[10],50%
same,Population Fragmented Nuclei (%),[10],9%
same,Population Healthy Nuclei (%),[10],80%
same,Population Hoechst High Intensity Objects (%),[10],9%
same,Population Membrane Permeable-Phenotype (%),[10],8%
same,Population Mitochondria Different-Phenotype (%),[10],14%
same,Population Mitotic Cells (%),[10],50%
same,Population Normal (%),[10],90%
same,Population Pyknosed Nuclei (%),[10],10%
same,Population Tubulin-Different-Phenotype (%),[10],11%
same,Total Cell Count,[10],88
same,Population Apoptotic (%),[11],81%
same,Population Fragmented Nuclei (%),[11],27%
same,Population Healthy Nuclei (%),[11],28%
same,Population Hoechst High Intensity Objects (%),[11],15%
same,Population Membrane Permeable-Phenotype (%),[11],94%
same,Population Mitochondria Different-Phenotype (%),[11],97%
same,Population Mitotic Cells (%),[11],18%
same,Population Normal (%),[11],84%
same,Population Pyknosed Nuclei (%),[11],44%
same,Population Tubulin-Different-Phenotype (%),[11],97%
same,Total Cell Count,[11],225
same,Population Apoptotic (%),[12],88%
same,Population Fragmented Nuclei (%),[12],8%
same,Population Healthy Nuclei (%),[12],46%
same,Population Hoechst High Intensity Objects (%),[12],18%
same,Population Membrane Permeable-Phenotype (%),[12],75%
same,Population Mitochondria Different-Phenotype (%),[12],100%
same,Population Mitotic Cells (%),[12],11%
same,Population Normal (%),[12],81%
same,Population Pyknosed Nuclei (%),[12],45%
same,Population Tubulin-Different-Phenotype (%),[12],100%
same,Total Cell Count,[12],85
